Reference: ChEMBL document CHEMBL5653613 (Mol Cancer Ther, 2013)
The source made the active and inactive calls. The rule behind the calls is not given here.

How the values were obtained:
T47D [1] = test: Disruption of microtubule dynamics in human T47D cells assessed as formation of multipolar spindles at 5 umol/L incubated upto 72 hrs by immunofluorescence staining based analysis; format: functional, cell-based; conditions: dose 5.0 µmol/L
Summary of the method: (§1)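 T-47D cells (1 × 10^6/dish) in RPMI-1640 with 5% FBS were treated with or without 5 µmol/L for 24, 48 and 72 h. Cells were fixed in cold acetone and stained with mouse anti-α-tubulin or anti-γ-tubulin, then an FITC anti-mouse IgG secondary, plus DAPI. Fluorescence microscopy, 200× magnification.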

T47D [2] = test: Inhibition of clonogenic growth in human T47D cells incubated for 10 days by Hema-3 staining based microscopy; format: functional, cell-based; conditions: dose 1-5 µmol/L, time 10.0 day
Summary of the method: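 Colonies were stained with Hema-3, photographed under a microscope with a CCD camera, counted in duplicate, and expressed as % of control. Results are shown from 1 of 2 experiments.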

MCF7 [3] = test: Cytotoxicity against human MCF7 cells at 1 to 2.5 umol/L incubated for 72 hrs by MTS assay; format: functional, cell-based; conditions: dose 1-2.5 µmol/L
MCF7 [4] = test: Induction of apoptosis in human MCF7 cells assessed as rate of apoptotic cell death at 5 umol/L by annexin V/PI staining based flow cytometry relative to control; format: functional; conditions: dose 5 µmol/L; at 5 µM
T47D [5] = test: Induction of apoptosis in human T47D cells assessed as necrotic cells at 5 umol/L incubated for 3 days by Annexin V/PI staining based flow cytometry (reference value: 0.6 %); format: functional; conditions: dose 5 µmol/L; time 3 day; at 5 µM
ZR-75-1 [6] = test: Induction of apoptosis in human ZR-75-1 cells assessed as viable cells at 5 umol/L incubated for 3 days by Annexin V/PI staining based flow cytometry (reference value: 95 %); format: functional; conditions: ZR-75-1, 72 h, dose 5 µmol/L, time 3 day, read-out: Activity
ZR-75-1 [7] = test: Induction of apoptosis in human ZR-75-1 cells assessed as early cells at 5 umol/L incubated for 3 days by Annexin V/PI staining based flow cytometry (reference value: 0.5 %); format: functional; conditions: dose 5 µmol/L; time 3 day; at 5 µM
T47D [8] = test: Induction of polyploidy in human T47D cells at 5 umol/L incubated for 72 hrs by microscopic analysis relative to control; format: functional; conditions: dose 5 µmol/L, at 5 µM
Summary of the method: (§2)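 Cells stained with Hema-3 and photographed under a light microscope with CCD camera. Polyploid cells scored as percent of the population.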

MCF7 [9] = test: Induction of polyploidy in human MCF7 cells at 5 to 10 umol/L incubated for 72 hrs by microscopic analysis relative to control; format: functional; conditions: dose 5-10 µmol/L, at 5 to 10 µM; summary of the method: as §2
ZR-75-1 [10] = test: Induction of polyploidy in human ZR-75-1 cells at 5 umol/L by microscopic analysis; format: functional, cell-based; conditions: dose 5.0 µmol/L, time 72.0 hrs, TDE = time-dependent effect
MCF7 [11] = test: Induction of polyploidy in human MCF7 cells at 5 umol/L by microscopic analysis; format: functional, cell-based; conditions: dose 5.0 µmol/L, time 72.0 hrs, TDE = time-dependent effect
T47D [12] = test: Induction of cell death of human T47D cells with RON-/- at 5 umol/L incubated for 72 hrs followed by media replacement without compound measured upto 10 days by microscopic analysis; format: functional, cell-based; conditions: dose 5.0 µmol/L
MCF7 [13] = test: Induction of polyploidy in human MCF7 cells assessed as cells with 4N chromosome contents at 5 uM incubated for 24 hrs by PI staining based flow cytometry (reference value: 36); format: functional
MCF7 [14] = test: Induction of polyploidy in human MCF7 cells assessed as cells with 8N chromosome contents at 5 uM incubated for 24 hrs by PI staining based flow cytometry (reference value: 0); format: functional
MCF7 [15] = test: Induction of polyploidy in human MCF7 cells assessed as cells with 2N chromosome contents at 5 uM incubated for 48 hrs by PI staining based flow cytometry (reference value: 52); format: functional
MCF7 [16] = test: Induction of polyploidy in human MCF7 cells assessed as cells with 8N chromosome contents at 5 uM incubated for 48 hrs by PI staining based flow cytometry (reference value: 0); format: functional
MCF7 [17] = test: Induction of polyploidy in human MCF7 cells assessed as cells with 8N chromosome contents at 5 uM incubated for 72 hrs by PI staining based flow cytometry (reference value: 0); format: functional
T47D [18] = test: Induction of polyploidy in human T47D cells assessed as cells with 4N chromosome contents at 5 uM incubated for 24 hrs by PI staining based flow cytometry (reference value: 35); format: functional
T47D [19] = test: Induction of polyploidy in human T47D cells assessed as cells with 2N chromosome contents at 5 uM incubated for 48 hrs by PI staining based flow cytometry (reference value: 48); format: functional
T47D [20] = test: Induction of polyploidy in human T47D cells assessed as cells with 8N chromosome contents at 5 uM incubated for 48 hrs by PI staining based flow cytometry (reference value: 0); format: functional
T47D [21] = test: Induction of polyploidy in human T47D cells assessed as cells with 16N chromosome contents at 5 uM incubated for 48 hrs by PI staining based flow cytometry (reference value: 0); format: functional
T47D [22] = test: Induction of polyploidy in human T47D cells assessed as cells with 2N chromosome contents at 5 uM incubated for 72 hrs by PI staining based flow cytometry (reference value: 48); format: functional
T47D [23] = test: Induction of polyploidy in human T47D cells assessed as cells with 4N chromosome contents at 5 uM incubated for 72 hrs by PI staining based flow cytometry (reference value: 35); format: functional
ZR-75-1 [24] = test: Induction of polyploidy in human ZR-75-1 cells assessed as cells with 2N chromosome contents at 5 uM incubated for 24 hrs by PI staining based flow cytometry (reference value: 48); format: functional
ZR-75-1 [25] = test: Induction of polyploidy in human ZR-75-1 cells assessed as cells with 16N chromosome contents at 5 uM incubated for 24 hrs by PI staining based flow cytometry (reference value: 0); format: functional
T47D [26] = test: Disruption of microtubule dynamics in human T47D cells assessed as absence of functional bipolar spindle assembly at 5 umol/L incubated for 24 hrs by immunofluorescence staining based analysis; format: cell-based; conditions: dose 5.0 µmol/L; summary of the method: as §1
T47D [27] = test: Disruption of microtubule dynamics in human T47D cells assessed as lack of metaphase equatorial alignment at 5 umol/L incubated for 24 hrs by immunofluorescence staining based analysis; format: functional, cell-based; conditions: dose 5.0 µmol/L; summary of the method: as §1
T47D [28] = test: Disruption of microtubule dynamics in human T47D cells assessed as lack of chromosomal segregation at 5 umol/L incubated for 24 hrs by immunofluorescence staining based analysis; format: functional, cell-based; conditions: dose 5.0 µmol/L; summary of the method: as §1
T47D [29] = test: Induction of cell cycle arrest at metaphase in human T47D cells assessed as disorganization of multipolar mitotic spindles at 5 umol/L preincubated for 24 hrs followed by extensive compound washout and subsequent culturing in compound-free media measured upto 120 mins by immunofluorescence staining based analysis; format: functional; conditions: dose 5.0 µmol/L
Summary of the method: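 T-47D cells were treated at 37°C with 5 µmol/L for 24 h, washed extensively, then cultured in DMEM with 10% FBS for 30, 60 and 120 min. α- and γ-tubulin were detected by immunofluorescence with DAPI, imaged at 400×. The control was a 24 h preincubation with 5 µmol/L RO-3306. One of 2 experiments.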

ZR-75-1 [30] = test: Downregulation of histone H3 expression in human ZR-75-1 cells at 5 umol/L incubated upto 72 hrs by Western blot analysis; format: functional, cell-based; conditions: dose 5.0 µmol/L
Summary of the method: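 Cells were treated with 5 µmol/L for 0, 24, 48 and 72 h. Lysates were immunoblotted for AURK-B, phospho-Ser10 histone H3 and total histone H3, with β-actin reprobe as the loading control. Detection by enhanced chemiluminescence.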

[31] = Effect on paclitaxel resistance in human ZR-75-1 cells with compound-induced polyploidy assessed as change in paclitaxel-induced cytotoxicity by measuring increase in paclitaxel IC50 at 5 umol/L preincubated for 72 hrs followed by compound washout and subsequent paclitaxel treatment for 72 hrs by MTS assay; format: functional, cell-based

CCOc1ccn(-c2ccc(F)cc2)c(=O)c1C(=O)Nc1ccc(Oc2ccnc(N)c2Cl)c(F)c1 [BMS-777607]
Activity (T47D [1]): Active | inhibition (T47D [2]): Dose-Dependent Effect | Activity (MCF7 [3]): inactive | Activity (MCF7 [4]): 2.2% | Activity (T47D [5]): 2.4% | viability at 5 µM (ZR-75-1 [6]): 88.5% | Activity (ZR-75-1 [7]): 2.3% | Activity (T47D [8]): 78% | Activity (MCF7 [9]): 36% | Activity (ZR-75-1 [10]): Tde | Activity (MCF7 [11]): Tde | Activity (T47D [12]): inactive | Activity (MCF7 [13]): 45.5 | Activity (MCF7 [14]): 14 | Activity (MCF7 [15]): 12 | Activity (MCF7 [16]): 25.5 | Activity (MCF7 [17]): 29 | Activity (T47D [18]): 20 | Activity (T47D [19]): 7.4 | Activity (T47D [20]): 23 | Activity (T47D [21]): 18.5 | Activity (T47D [22]): 7.5 | Activity (T47D [23]): 20 | Activity (ZR-75-1 [24]): 15.5 | Activity (ZR-75-1 [25]): 5 | Activity (T47D [26]): Active | Activity (T47D [27]): Active | Activity (T47D [28]): Active | Activity (T47D [29]): Active | Activity (ZR-75-1 [30]): inactive | IC50 [31]: 20.8 nM
